Where two headings read alike, the source gives them in different places. Each block holds one molecule with its values, some of them ahead of it.
Legend:
[1] = tested on: CYP1B1 mRNA in HaCaT cells; experiment: CYP1B1 gene expression by qRT-PCR in HaCaT cells, single exposure; assay type: cell-based, human; conditions: 6 h; for reduction of CYP1B1 mRNA levels compared to DMSO control: dose-dependent, 0.1-10 μM
In short: (§1)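 Confluent HaCaT cells (seeded 1 × 10^4/well, grown 3 d) were exposed in fresh DMEM to 0.1, 1.0 or 10 μM test compound or DMSO for 6 h. One-step SYBR Green RT-PCR used cell lysate directly with 200 nM primers. Cycling was 48 °C 30 min, 95 °C 10 min, then 40 × (95 °C 15 s, 60 °C 1 min), with melt curve. Expression is 2^–ΔΔCt normalized to B2M; three experiments in duplicate. Calls required p < 0.05 (two-way ANOVA, Bonferroni) and >2-fold versus DMSO; strong inducer was ≥20-fold.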

[2] = tested on: CYP1A1 mRNA in HaCaT cells; experiment: CYP1A1 gene expression by qRT-PCR in HaCaT cells, single exposure; assay type: cell-based, human; conditions: 6 h; for reduction of CYP1A1 mRNA levels compared to DMSO control: dose-dependent, 0.1-10 μM
In short: as §1

human recombinant CYP1A1 = molecular target: T1, human recombinant CYP1A1 (Homo sapiens, UniProt P04798); experiment: EROD activity of microsomes containing human recombinant CYP1A1; assay type: biochemical
T1 sequence (P04798 1-512): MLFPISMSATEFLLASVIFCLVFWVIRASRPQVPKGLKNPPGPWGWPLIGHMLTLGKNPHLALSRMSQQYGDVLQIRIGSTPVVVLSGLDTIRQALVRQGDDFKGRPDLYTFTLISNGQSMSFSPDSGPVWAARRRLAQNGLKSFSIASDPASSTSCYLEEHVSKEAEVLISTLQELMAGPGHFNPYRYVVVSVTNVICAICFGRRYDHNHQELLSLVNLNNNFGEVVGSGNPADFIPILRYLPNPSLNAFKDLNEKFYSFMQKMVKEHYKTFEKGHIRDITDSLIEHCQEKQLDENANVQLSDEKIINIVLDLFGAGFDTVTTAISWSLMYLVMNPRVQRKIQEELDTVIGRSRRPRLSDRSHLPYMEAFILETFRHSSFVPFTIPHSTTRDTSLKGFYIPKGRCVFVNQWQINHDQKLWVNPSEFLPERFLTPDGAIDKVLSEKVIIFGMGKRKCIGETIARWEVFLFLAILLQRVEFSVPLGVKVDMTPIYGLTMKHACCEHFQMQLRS
In short: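 Microsomes containing recombinant human CYP1A1 (2.5 nM) with NADPH-P450 reductase were pre-incubated 5 min with test compound (0.00064–20 μM) or DMSO (final <0.5%). 7-Ethoxyresorufin (0.5 μM) and NADPH (0.4 mM) were then added. Resorufin formation was followed kinetically at 535/590 nm, every 2 s, in triplicate. DMSO control was set as 100% and the no-NADPH reaction as 0%; IC50 was fitted by nonlinear regression.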

[3] = tested on: TCDD induced CYP1B1 mRNA in HaCaT cells; experiment: TCDD-induced CYP1B1 mRNA in HaCaT cells, co-exposure with oxy-PAH; assay type: cell-based, human; conditions: TCDD 5 nM + 1 μM oxy-PAH, 6 h
In short: (§2)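 Confluent HaCaT cells were exposed for 6 h to TCDD (5 nM) alone or with 0.1, 1.0 or 10 μM test compound. CYP1A1 and CYP1B1 mRNA were measured by one-step SYBR Green RT-PCR on cell lysate with 200 nM primers. Quantification used 2^–ΔΔCt with B2M as reference; three experiments in duplicate. Levels are % of TCDD-alone mRNA (100%). Strong inhibitor meant p < 0.05 at ≤1 μM; inhibitor meant p < 0.05 at 10 μM (two-way ANOVA, Bonferroni).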

[4] = tested on: TCDD induced CYP1A1 mRNA in HaCaT cells; experiment: TCDD-induced CYP1A1 mRNA in HaCaT cells, co-exposure with oxy-PAH; assay type: cell-based, human; conditions: TCDD 5 nM + 1 μM oxy-PAH, 6 h
In short: as §2

[5] = tested on: TCDD induced CYP1-dependent EROD activity in HaCaT cells; experiment: TCDD-induced cellular EROD activity in HaCaT cells, co-exposure with oxy-PAH; assay type: cell-based, human; conditions: TCDD 5 nM + 0.1-10 μM oxy-PAH, 6, 12, 24 h
In short: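 Confluent HaCaT cells were co-exposed to TCDD (5 nM) alone or with 0.1, 1.0 or 10 μM test compound for 6, 12 and 24 h. After a PBS rinse, cells were incubated 20 min at 37 °C with 2 μM 7-ethoxyresorufin in 50 mM sodium phosphate, pH 8.0, and stopped with cold fluorescamine. Resorufin (535/590 nm) was read in triplicate and normalized to fluorescamine protein signal. Activity is % of TCDD alone.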

[6] = tested on: CYP1-dependent EROD activity in HaCaT cells; experiment: Cellular CYP1-dependent EROD activity in HaCaT cells, single exposure; assay type: cell-based, human; conditions: HaCaT cells, 0.1, 1.0 or 10 μM, 3-48 h
In short: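 Confluent HaCaT cells were exposed to 0.1, 1.0 or 10 μM test compound, B[a]P or DMSO for 3, 6, 24 and 48 h. Medium was removed and cells rinsed with PBS, then incubated 20 min at 37 °C with 2 μM 7-ethoxyresorufin in 50 mM sodium phosphate, pH 8.0. The reaction was stopped with cold fluorescamine (0.15 mg/mL in acetonitrile). Resorufin was read at 535/590 nm in triplicate and normalized to protein (fluorescamine, 390/485 nm).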

HaCaT cells = experiment: Alamar Blue cell viability assay; assay type: cell-based, human; conditions: 10 μM, alone or with TCDD 5 nM, 24 h
In short: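 HaCaT keratinocytes were grown in DMEM with 10% FBS at 37 °C, 5% CO2, seeded at 1 × 10^4 cells/well and cultured 3 d to high confluency. Cells were exposed in fresh DMEM to test compound alone or with TCDD (5 nM), with 0.1–0.18% DMSO as solvent control. Afterwards, 10% AlamarBlue in DMEM was added for 1 h at 37 °C and fluorescence read at 560/590 nm. Viability is given as % of DMSO control, from three separate experiments.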

[7] = tested on: TCDD induced CYP1 mRNA (CYP1A1 and 1B1) in HaCaT cells; experiment: TCDD-induced CYP1 mRNA; assay type: cell-based, human; conditions: TCDD 5 nM + 0.1-10 μM oxy-PAH, 6 h
In short: as §2

CYP1 = conditions: read-out: reported IC50 values, CYP1 inhibition; cited from earlier work
[8] = IC50, inhibition of CYP1A1-mediated EROD activity, human recombinant CYP1A1 2.5 nM, 7-ethoxyresorufin 0.5 μM, NADPH 0.4 mM, 5 min pre-incubation

SMILES: O=C1c2ccccc2-c2ccc3ccccc3c21 [BFLO, benzo[a]fluorenone]
increase of CYP1B1 mRNA levels compared to DMSO control ([1]; 0.1-10 μM oxy-PAH): ≤ 40 fold
increase of CYP1A1 mRNA levels compared to DMSO control ([2]; 0.1-10 μM oxy-PAH): up to 60 fold
IC50 (human recombinant CYP1A1; read-out: IC50, inhibition of CYP1A1-mediated EROD activity, human recombinant CYP1A1 2.5 nM, 7-ethoxyresorufin 0.5 μM, NADPH 0.4 mM, 5 min pre-incubation): 61 nM
reduction of TCDD-induced CYP1B1 mRNA levels [3]: around 50%
reduction of TCDD-induced CYP1A1 mRNA levels [4]: around 50%
inhibition of TCDD-mediated EROD activity (in words) [5]: most potent inhibitors

SMILES: O=C1c2ccccc2-c2cccc3cccc1c23 [7H-BAO, 7H-benz[de]anthracene-7-one]
IC50 (human recombinant CYP1A1; [8]): 770 nM

SMILES: Clc1cc2c(cc1Cl)Oc1cc(Cl)c(Cl)cc1O2 [TCDD, 2,3,7,8-Tetrachlorodibenzo-p-dioxin, reference compound]
increase of CYP1B1 mRNA levels compared to DMSO control ([1]; TCDD alone 5 nM): 36 fold
increase of CYP1A1 mRNA levels compared to DMSO control ([2]; TCDD alone 5 nM): 138 fold

reduction of CYP1B1 mRNA levels compared to DMSO control [1]: up to 15 fold
reduction of CYP1A1 mRNA levels compared to DMSO control [2]: up to 15 fold
reduction of TCDD-induced CYP1B1 mRNA levels [3]: around 50%
reduction of TCDD-induced CYP1A1 mRNA levels [4]: around 50%
inhibition of TCDD-mediated EROD activity (in words) [5]: significant inhibition
SMILES: O=C1c2cccc3ccc4ccc5cccc1c5c4c23 [6H-BPO, 6H-benzo[cd]pyren-6-one]
induction of cellular EROD activity (in words) [6]: significantly increased levels of enzyme activity compared to the DMSO control but lower than B[a]P
cytotoxicity (Alamar Blue viability, in words) (HaCaT cells): not associated with increased cytotoxicity

increase of CYP1B1 mRNA levels compared to DMSO control ([1]; 0.1-10 μM oxy-PAH): ≤ 40 fold
increase of CYP1A1 mRNA levels compared to DMSO control ([2]; 0.1-10 μM oxy-PAH): up to 60 fold
effect on TCDD-induced CYP1A1 and 1B1 expression levels (in words) [7]: no effect at all
inhibition of TCDD-mediated EROD activity (in words) [5]: significant inhibition
SMILES: O=C1c2ccccc2C(=O)c2cc3ccccc3cc21 [5,12-NQ, naphthacene-5,12-quinone]

SMILES: O=C1C(=O)c2ccccc2-c2ccccc21 [9,10-PQ, phenanthrene-9,10-quinone]
cytotoxicity (Alamar Blue viability, in words) (HaCaT cells): increased cytotoxicity

IC50 (human recombinant CYP1A1; [8]): > 10000 nM
SMILES: O=C1C=Cc2cccc3cccc1c23 [1H-PHO, 1H-phenalen-1-one]

SMILES: O=C1C=CC(=O)c2c1ccc1c2ccc2ccccc21 [1,4-CHRQ, chrysene-1,4-quinone]
induction of cellular EROD activity (in words) [6]: did not induce EROD activity
increase of CYP1B1 mRNA levels compared to DMSO control ([1]; 0.1-10 μM oxy-PAH): ≤ 40 fold
increase of CYP1A1 mRNA levels compared to DMSO control ([2]; 0.1-10 μM oxy-PAH): up to 60 fold
IC50 (human recombinant CYP1A1; [8]): 6200 nM
effect on TCDD-induced CYP1A1 and 1B1 expression levels (in words) [7]: no effect at all

SMILES: c1ccc2c(c1)ccc1nc3ccc4ccccc4c3cc12 [dibenz[a,j]acridine]
IC50 (CYP1): < 100 nM

IC50 (human recombinant CYP1A1; [8]): > 10000 nM
SMILES: O=C1CCc2ccccc21 [1-INO, 1-Indanone]

SMILES: Cc1ccc2c(c1)C(=O)c1ccccc1C2=O [2-MAQ, 2-methylanthracene-9,10-quinone]
induction of cellular EROD activity (in words) [6]: significantly increased levels of enzyme activity compared to the DMSO control but lower than B[a]P

SMILES: O=C1c2ccccc2C(=O)c2ccccc21 [9,10-AQ, anthracene-9,10-quinone]
reduction of CYP1B1 mRNA levels compared to DMSO control [1]: up to 15 fold
reduction of CYP1A1 mRNA levels compared to DMSO control [2]: up to 15 fold
IC50 (human recombinant CYP1A1; [8]): > 10000 nM
inhibition of TCDD-mediated EROD activity (in words) [5]: significant inhibition

SMILES: c1ccc2cc3c(ccc4ccccc43)cc2c1 [benz[a]anthracene]
IC50 (CYP1): < 100 nM

SMILES: O=C1c2ccccc2C(=O)c2c1ccc1ccccc21 [7,12-BAQ, benz[a]anthracene-7,12-quinone]
increase of CYP1B1 mRNA levels compared to DMSO control ([1]; 0.1-10 μM oxy-PAH): ≤ 40 fold
increase of CYP1A1 mRNA levels compared to DMSO control ([2]; 0.1-10 μM oxy-PAH): up to 60 fold
IC50 (human recombinant CYP1A1; [8]): 37 nM
effect on TCDD-induced CYP1A1 and 1B1 expression levels (in words) [7]: no effect at all
inhibition of TCDD-mediated EROD activity (in words) [5]: most potent inhibitors

reduction of CYP1B1 mRNA levels compared to DMSO control [1]: up to 15 fold
reduction of CYP1A1 mRNA levels compared to DMSO control [2]: up to 15 fold
IC50 (human recombinant CYP1A1; [8]): 320 nM
SMILES: O=c1c2cccc3ccc4cccc1c4c32 [4H-CPO, 4H-Cyclopenta[def]phenanthrene-4-one]
induction of cellular EROD activity (in words) [6]: significantly increased levels of enzyme activity compared to the DMSO control but lower than B[a]P

SMILES: c1cc2ccc3cccc4ccc(c1)c2c34 [pyrene]
IC50 (CYP1): < 100 nM

SMILES: O=c1cc(-c2ccccc2)oc2c1ccc1ccccc12 [αNF, α-Naphthoflavone]
IC50 (CYP1): < 100 nM

SMILES: O=C1C(=O)c2cccc3cccc1c23 [1,2-ACNQ, acenaphthylene-1,2-quinone]
IC50 (human recombinant CYP1A1; [8]): > 10000 nM

IC50 (human recombinant CYP1A1; [8]): 2100 nM
reduction of TCDD-induced CYP1B1 mRNA levels [3]: around 50%
reduction of TCDD-induced CYP1A1 mRNA levels [4]: around 50%
inhibition of TCDD-mediated EROD activity (in words) [5]: significant inhibition
SMILES: Cc1cc2c(cc1C)C(=O)c1ccccc1C2=O [2,3-DMAQ, 2,3-dimethylanthracene-9,10-quinone]
induction of cellular EROD activity (in words) [6]: significantly increased levels of enzyme activity compared to the DMSO control but lower than B[a]P

IC50 (human recombinant CYP1A1; [8]): 3000 nM
SMILES: O=C1c2ccccc2-c2ccccc21 [9-FLO, 9-fluorenone]

From paper PMC6062249 (Toxicology Research, 2016)
